ChEMBL document CHEMBL1134475, “3-(4-Fluoropiperidin-3-yl)-2-phenylindoles as high affinity, selective, and orally bioavailable h5-HT(2A) receptor antagonists” (J Med Chem, 2001)

What was measured:
[1] = biological target: Voltage-gated inwardly rectifying potassium channel KCNH2 (Homo sapiens, UniProt Q12809); assay: Displacement of [3H]dofetilide from HEK cells expressing hERG voltage dependent IKr potassium channel Kv11.1
[2] = Maximum blood concentration after oral dosing at 2 mg/kg in rat; assay type: ADME, organism-based; set-up: dose 2 mg/kg, route oral
Summary of the method: (§1)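 Male Sprague-Dawley rats (~300 g) gavaged at 2 mg/kg (5 mL/kg of 0.5% methocel A4C suspension), five rats; one rat culled per time point up to 4 h for blood. Samples get internal standard and are extracted into ethyl acetate, then LC-MS single ion recording.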

[3] = Bioavailability in rat (dose 0.5-2 mg/kg i.v. and p.o.); assay type: ADME, organism-based; conditions: in vivo, po
Summary of the method: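 Male Sprague-Dawley rats (~300 g), jugular-cannulated, three per route. Dosing by i.v. tail-vein bolus and oral gavage, each in a suitable vehicle. Serial jugular blood samples taken; plasma extracted with ethyl acetate against an internal standard. Analysis by LC-MS with single ion recording. F from model-independent parameters.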

[4] = biological target: T1, 5-hydroxytryptamine receptor 2C (Homo sapiens, UniProt P28335); assay: Ability to displace [3H]mesulergine binding to human 5-hydroxytryptamine 2C receptor stably expressed in CHO cells; assay type: cell-based
T1 sequence (P28335 whole entry): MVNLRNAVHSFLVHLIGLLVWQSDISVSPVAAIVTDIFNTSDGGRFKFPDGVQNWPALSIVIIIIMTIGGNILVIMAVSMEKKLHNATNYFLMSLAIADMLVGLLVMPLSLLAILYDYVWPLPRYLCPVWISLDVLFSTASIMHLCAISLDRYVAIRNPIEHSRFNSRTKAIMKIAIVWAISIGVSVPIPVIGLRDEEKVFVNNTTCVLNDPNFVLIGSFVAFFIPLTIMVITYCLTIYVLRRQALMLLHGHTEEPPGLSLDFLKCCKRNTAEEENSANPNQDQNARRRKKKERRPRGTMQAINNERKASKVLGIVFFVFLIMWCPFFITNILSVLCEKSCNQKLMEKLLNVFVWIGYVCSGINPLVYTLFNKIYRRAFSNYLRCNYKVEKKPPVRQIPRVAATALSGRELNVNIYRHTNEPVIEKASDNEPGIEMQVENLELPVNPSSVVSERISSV

[5] = biological target: 5-hydroxytryptamine receptor 2A (Homo sapiens, UniProt P28223); assay: Ability to displace [3H]ketanserin binding to human 5-hydroxytryptamine 2A receptor stably expressed in CHO cells; assay type: cell-based
5-hydroxytryptamine receptor 2A, sequence (P28223 whole entry): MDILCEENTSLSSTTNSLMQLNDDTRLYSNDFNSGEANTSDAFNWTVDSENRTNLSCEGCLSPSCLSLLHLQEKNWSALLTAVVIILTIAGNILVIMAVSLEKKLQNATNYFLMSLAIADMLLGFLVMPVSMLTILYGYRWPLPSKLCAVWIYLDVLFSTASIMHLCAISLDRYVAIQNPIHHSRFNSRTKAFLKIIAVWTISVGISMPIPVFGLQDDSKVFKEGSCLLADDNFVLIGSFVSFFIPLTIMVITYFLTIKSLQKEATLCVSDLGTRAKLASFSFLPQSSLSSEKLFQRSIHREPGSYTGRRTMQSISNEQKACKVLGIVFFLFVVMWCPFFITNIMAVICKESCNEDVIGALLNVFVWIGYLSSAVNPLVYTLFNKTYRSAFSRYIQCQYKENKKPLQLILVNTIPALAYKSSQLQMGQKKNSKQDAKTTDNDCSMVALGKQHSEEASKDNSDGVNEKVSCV
Summary of the method: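 Membranes from CHO cells stably expressing human 5-HT2A, homogenized in 50 mM Tris-HCl pH 7.5, at 2 mg wet weight/mL. Ki from nonlinear least-squares regression, geometric mean of at least three determinations.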

[6] = Area under the concentration-time curve for 0-4 hr after 2 mg/kg po in rat; assay type: ADME, organism-based; set-up: time < 4 hr, dose 2 mg/kg, route oral; conditions: in vivo; summary of the method: as §1
[7] = Terminal half-life following iv dosing in rat; assay type: ADME, organism-based; conditions: in vivo
[8] = biological target: D(2) dopamine receptor (Homo sapiens, UniProt P14416); assay: Ability to displace [3H]spiperone binding to CHO cells stably expressing dopamine receptor D2; assay type: cell-based
D(2) dopamine receptor, sequence (P14416 whole entry): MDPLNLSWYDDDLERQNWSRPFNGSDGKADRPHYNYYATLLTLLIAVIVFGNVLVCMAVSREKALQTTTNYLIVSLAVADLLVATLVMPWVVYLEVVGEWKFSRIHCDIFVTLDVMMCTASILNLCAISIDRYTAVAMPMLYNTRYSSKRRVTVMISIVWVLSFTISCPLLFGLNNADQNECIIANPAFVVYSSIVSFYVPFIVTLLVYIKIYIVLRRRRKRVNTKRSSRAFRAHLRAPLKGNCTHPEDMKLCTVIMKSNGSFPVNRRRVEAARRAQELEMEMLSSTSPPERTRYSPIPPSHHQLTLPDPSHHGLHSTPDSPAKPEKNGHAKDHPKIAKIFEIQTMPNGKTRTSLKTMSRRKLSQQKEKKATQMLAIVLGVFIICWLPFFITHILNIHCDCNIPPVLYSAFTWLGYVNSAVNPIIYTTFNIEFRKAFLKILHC

[9] = biological target: T2, Adrenergic receptor alpha-1 (Rattus norvegicus, UniProt P15823+P23944+P43140); assay: Ability to displace [3H]-prazosin binding to rat cortical membranes expressing Alpha-1 adrenergic receptors
T2 sequence (P15823 whole entry): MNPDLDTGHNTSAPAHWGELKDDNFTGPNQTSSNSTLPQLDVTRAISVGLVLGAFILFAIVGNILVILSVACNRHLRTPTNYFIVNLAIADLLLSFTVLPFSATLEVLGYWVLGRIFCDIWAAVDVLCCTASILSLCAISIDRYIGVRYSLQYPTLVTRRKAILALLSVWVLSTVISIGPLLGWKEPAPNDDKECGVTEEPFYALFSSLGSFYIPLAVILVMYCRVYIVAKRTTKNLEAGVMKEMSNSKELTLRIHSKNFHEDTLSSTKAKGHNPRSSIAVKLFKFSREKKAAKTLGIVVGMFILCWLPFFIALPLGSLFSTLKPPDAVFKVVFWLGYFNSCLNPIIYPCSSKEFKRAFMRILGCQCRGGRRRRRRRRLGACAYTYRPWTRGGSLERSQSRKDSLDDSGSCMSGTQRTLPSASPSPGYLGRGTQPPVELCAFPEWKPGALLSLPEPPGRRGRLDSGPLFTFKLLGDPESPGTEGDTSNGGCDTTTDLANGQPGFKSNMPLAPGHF
T2 sequence (P23944 whole entry): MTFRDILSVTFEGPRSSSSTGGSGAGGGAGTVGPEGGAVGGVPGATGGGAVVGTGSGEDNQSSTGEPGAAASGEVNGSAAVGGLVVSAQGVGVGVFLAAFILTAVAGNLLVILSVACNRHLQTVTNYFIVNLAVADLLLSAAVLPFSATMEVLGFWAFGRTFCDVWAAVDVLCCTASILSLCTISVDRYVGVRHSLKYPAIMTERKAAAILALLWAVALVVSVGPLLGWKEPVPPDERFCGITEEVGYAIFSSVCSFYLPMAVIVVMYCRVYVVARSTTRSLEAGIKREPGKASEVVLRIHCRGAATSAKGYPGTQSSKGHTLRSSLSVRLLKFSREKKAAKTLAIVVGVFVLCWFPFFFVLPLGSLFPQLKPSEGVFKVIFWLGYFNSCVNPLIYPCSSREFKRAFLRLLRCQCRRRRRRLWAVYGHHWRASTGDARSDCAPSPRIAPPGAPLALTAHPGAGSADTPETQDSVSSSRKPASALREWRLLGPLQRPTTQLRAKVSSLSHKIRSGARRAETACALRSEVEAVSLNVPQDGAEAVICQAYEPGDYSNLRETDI
T2 sequence (P43140 whole entry): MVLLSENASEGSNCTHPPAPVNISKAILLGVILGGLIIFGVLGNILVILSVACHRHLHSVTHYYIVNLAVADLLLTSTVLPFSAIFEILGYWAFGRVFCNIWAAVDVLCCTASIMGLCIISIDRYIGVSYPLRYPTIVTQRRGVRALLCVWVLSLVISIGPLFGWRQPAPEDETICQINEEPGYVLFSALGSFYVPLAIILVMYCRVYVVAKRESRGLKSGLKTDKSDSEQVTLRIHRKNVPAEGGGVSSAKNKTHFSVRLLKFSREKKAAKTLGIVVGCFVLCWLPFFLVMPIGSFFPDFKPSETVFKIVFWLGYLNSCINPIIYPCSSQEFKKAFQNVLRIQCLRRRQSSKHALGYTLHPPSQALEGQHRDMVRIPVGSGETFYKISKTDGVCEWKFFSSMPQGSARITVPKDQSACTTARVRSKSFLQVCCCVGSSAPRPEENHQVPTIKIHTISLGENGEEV

[10] = Bioavailability in dog (dose 0.5-2 mg/kg i.v. and p.o.); assay type: ADME, organism-based, Canis lupus familiaris; conditions: in vivo, po
Summary of the method: (§2)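 Female Beagle dogs (10-12 kg), three per route; i.v. cephalic-vein bolus (1 mL/kg PEG 300/water) and oral gavage (5 mL/kg of 0.5% methocel A4C suspension), 0.5-2 mg/kg. Serial blood to 24 h; plasma extracted with ethyl acetate, LC-MS. Model-independent bioavailability and terminal half-life after i.v. dosing.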

[11] = Terminal half-life following iv dosing in dog; assay type: ADME, organism-based, Canis lupus familiaris; conditions: in vivo; summary of the method: as §2

Voltage-gated inwardly rectifying potassium channel KCNH2, sequence (Q12809 whole entry): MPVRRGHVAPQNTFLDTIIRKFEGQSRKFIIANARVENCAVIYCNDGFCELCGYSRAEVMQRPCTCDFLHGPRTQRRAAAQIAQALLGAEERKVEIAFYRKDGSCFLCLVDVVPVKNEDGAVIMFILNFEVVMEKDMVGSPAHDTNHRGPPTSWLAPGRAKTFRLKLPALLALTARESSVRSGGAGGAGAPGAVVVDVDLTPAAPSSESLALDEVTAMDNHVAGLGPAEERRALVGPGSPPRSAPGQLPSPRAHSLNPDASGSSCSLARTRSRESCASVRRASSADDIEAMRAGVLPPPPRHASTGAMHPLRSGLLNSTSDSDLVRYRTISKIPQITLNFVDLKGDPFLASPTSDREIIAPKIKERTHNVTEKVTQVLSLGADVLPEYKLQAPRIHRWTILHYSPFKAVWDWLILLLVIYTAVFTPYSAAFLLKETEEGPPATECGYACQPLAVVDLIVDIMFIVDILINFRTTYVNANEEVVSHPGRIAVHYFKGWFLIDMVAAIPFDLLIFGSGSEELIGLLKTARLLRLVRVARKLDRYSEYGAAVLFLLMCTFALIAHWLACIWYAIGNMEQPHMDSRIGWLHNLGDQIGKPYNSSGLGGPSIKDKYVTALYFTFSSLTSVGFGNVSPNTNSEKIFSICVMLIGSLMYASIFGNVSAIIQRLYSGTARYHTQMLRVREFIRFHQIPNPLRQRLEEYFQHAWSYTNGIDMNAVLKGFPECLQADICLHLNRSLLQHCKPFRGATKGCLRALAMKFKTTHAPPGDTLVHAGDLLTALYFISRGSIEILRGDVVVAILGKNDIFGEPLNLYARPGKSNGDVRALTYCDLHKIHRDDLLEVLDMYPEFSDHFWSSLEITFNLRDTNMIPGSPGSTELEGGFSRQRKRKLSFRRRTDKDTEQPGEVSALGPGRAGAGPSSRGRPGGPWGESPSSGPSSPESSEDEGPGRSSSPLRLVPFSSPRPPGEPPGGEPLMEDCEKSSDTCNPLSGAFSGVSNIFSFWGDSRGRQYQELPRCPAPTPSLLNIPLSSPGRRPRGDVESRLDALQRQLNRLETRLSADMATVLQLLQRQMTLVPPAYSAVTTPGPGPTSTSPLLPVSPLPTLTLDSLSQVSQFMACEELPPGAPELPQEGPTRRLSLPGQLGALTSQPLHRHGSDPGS

c1ccc(CCN2[C@@H]3CC[C@H]2CC(c2c(-c4ccccc4)[nH]c4ccccc24)C3)cc1 (some centres undefined) gave a Ki [1] of 18 nM, a Cmax [2] of 210 ng/mL and a bioavailability [3] of 18%. For the same compound, the Ki [4] was 400 nM, the Ki [5] was 1.2 nM and the AUC(0-t) at 4 h [6] was 126 ng·h/mL. The half-life [7] was 2.3 h, the Ki [8] was 1000 nM and the Ki [9] was 250 nM.
With F[C@H]1CCNC[C@@H]1c1c(-c2ccccc2)[nH]c2ccccc12 the Ki [5] was 220 nM and the Ki [8] was over 1700 nM.
With Fc1ccc2c([C@@H]3CNCC[C@H]3F)c(-c3ccoc3)[nH]c2c1 the Ki [5] was 0.54 nM, the Ki [8] was over 1600 nM and the Ki [9] was 3.6 nM.
Work on Fc1ccc2c([C@@H]3CNCC[C@H]3F)c[nH]c2c1 yielded a Ki [5] of 70 nM.
O[C@@H]1CCNC[C@H]1c1c(-c2ccccc2)[nH]c2ccccc12 gave a Ki [5] of 3.3 nM and a Ki [8] of over 1600 nM.
In the case of c1ccc(-c2[nH]c3ccccc3c2C2CCNCC2)cc1, the Ki [1] is reported as 5700 nM, the Ki [4] is reported as 400 nM and the Ki [8] is reported as over 1600 nM. The Ki [9] was 2100 nM.
O=C1NCCN1CCN1CCCC(c2c(-c3ccccc3)[nH]c3ccccc23)C1 (centres undefined) gave a Cmax [2] of 85 ng/mL, a Ki [4] of 2500 nM and a Ki [5] of 26 nM. The AUC(0-t) at 4 h [6] was 217 ng·h/mL and the Ki [8] was over 1300 nM.
Fc1ccc(-c2[nH]c3cc(F)ccc3c2C2CCCNC2)cc1 (centres undefined) showed a Ki [1] of 1300 nM, a Ki [4] of 16 nM and a Ki [5] of 0.09 nM. The Ki [8] was 28 nM and the Ki [9] was 1.1 nM.
CN1CCN(C)C(c2c(-c3ccccc3)[nH]c3ccccc23)C1 (centres undefined) gave a Ki [5] of 320 nM and a Ki [8] of over 1600 nM.
With c1ccc(-c2[nH]c3ccccc3c2C2CNCCO2)cc1 (centres undefined) the Ki [5] was 18 nM and the Ki [8] was 1600 nM.
c1ccc(CCN2CCC(c3c(-c4ccccc4)[nH]c4ccccc34)CC2)cc1 gave a bioavailability [10] of 4%, a Ki [5] of 0.48 nM and a half-life [7] of 5.3 h. The half-life [11] was 9.8 h, the Ki [8] was 350 nM and the Ki [9] was 25 nM.
Work on c1ccc(-c2[nH]c3ccccc3c2C2CCCNC2)cc1 (centres undefined) yielded a Cmax [2] of 26 ng/mL, a Ki [4] of 89 nM and a Ki [5] of 0.99 nM. The AUC(0-t) at 4 h [6] was 47 ng·h/mL, the Ki [8] was over 1300 nM and the Ki [9] was 21 nM.
With CN1CCCCC1c1c(-c2ccccc2)[nH]c2ccccc12 (centres undefined) the Ki [4] was 2000 nM, the Ki [5] was 14 nM and the Ki [8] was over 1700 nM. It also gave a Ki [9] of 99 nM.
CN1CCCC(c2c(-c3ccccc3)[nH]c3ccccc23)C1 (centres undefined) showed a Ki [1] of 9600 nM, a Ki [4] of 150 nM and a Ki [5] of 4.7 nM. It also gave a Ki [8] of 28 nM and a Ki [9] of 30 nM.
In the case of c1ccc(CCN2CCCC(c3c(-c4ccccc4)[nH]c4ccccc34)C2)cc1 (centres undefined), the Ki [4] is reported as 2400 nM, the Ki [5] is reported as 59 nM and the Ki [8] is reported as 500 nM.
